In brackets after ≈: the same amount, converted by molar mass.

The text below walks through data of ChEMBL document CHEMBL1136741, “Role of the glycopeptide framework in the antibacterial activity of hydrophobic derivatives of glycopeptide antibiotics” (2003).

Assay [1] relates to Enterococcus faecium. Description: Antibacterial activity against glycopeptide resistant Enterococcus faecium 569 strain. Type of assay: functional. The method, boiled down: (§1)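 MIC by broth microdilution in Mueller Hinton broth following NCCLS procedures. Compounds were dissolved in 10% DMSO in water, then diluted in broth. Final DMSO was 1.28% at 128 µg/mL antibiotic down to 0.0013% at 0.13 µg/mL. Repeat determinations were usually identical and always within 2-fold.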

Assay [2] concerns Enterococcus faecium. Nature of the assay: Antibacterial activity against glycopeptide susceptible Enterococcus faecium 568 strain. Format: functional. The method, boiled down:
(§2)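 MIC by broth microdilution in Mueller Hinton broth following NCCLS procedures. Compounds dissolved in 10% DMSO in water, then diluted in broth; test range 128 to 0.13 µg/mL, final DMSO 1.28% to 0.0013% accordingly. Repeat determinations usually identical and always within 2-fold. Strain 533 is a clinical isolate; strain 602 is a clinical S. haemoliticus isolate.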

In assay [3] the test system is Enterococcus faecalis. Nature of the assay: Antibacterial activity against glycopeptide resistant Enterococcus faecalis 560 strain. Type of assay: functional. The method, boiled down:
as §1

In assay [4] the test system is Enterococcus faecalis. Description: Antibacterial activity against glycopeptide susceptible Enterococcus faecalis 559 strain. Format: functional. The method, boiled down:
as §2

In assay [5] the test system is Staphylococcus aureus. Nature of the assay: Antibacterial activity against glycopeptide intermediate resistant Staphylococcus aureus 3797 strain. Format: functional. The method, boiled down:
as §1

The test system of assay [6] is Staphylococcus aureus. Description: Antibacterial activity against glycopeptide intermediate resistant Staphylococcus aureus 3798 strain. Type of assay: functional. In outline: as §1
Assay [7] concerns Staphylococcus epidermidis. Description: Antibacterial activity against Staphylococcus epidermis 533 strain. Format: functional.
Assay [8] has as its system Staphylococcus haemolyticus. Nature of the assay: Antibacterial activity against Staphylococcus haemolyticus 602 strain.

As for `CCCCCCCCCCNC(=O)[C@H]1NC(=O)[C@H]2NC(=O)[C@H](NC(=O)[C@@H]3NC(=O)[C@H](CC(N)=O)NC(=O)[C@H](NC(=O)[C@@H](CC(C)C)NC)[C@H](O)c4ccc(c(Cl)c4)Oc4cc3cc(c4O[C@@H]3O[C@H](CO)[C@@H](O)[C@H](O)[C@H]3O[C@H]3C[C@](C)(N)C(O)[C@H](C)O3)Oc3ccc(cc3Cl)[C@H]2O)c2ccc(O)c(c2)-c2c(O)cc(O)cc21` (some centres undefined), the MIC (usually the lowest concentration found to suppress growth) against Enterococcus faecium [1] was determined as 8 µg/mL (≈ 5.04 µM); in the assay with Enterococcus faecium [2], 0.5 µg/mL (≈ 0.315 µM); with Enterococcus faecalis [3], 8 µg/mL (≈ 5.04 µM); with Enterococcus faecalis [4], 0.5 µg/mL (≈ 0.315 µM); with Staphylococcus aureus [5], 1 µg/mL (≈ 0.63 µM); against Staphylococcus aureus [6], 1 µg/mL (≈ 0.63 µM). For the same compound, the MIC came out at 0.5 µg/mL (≈ 0.315 µM) in assay [7] and 1 µg/mL (≈ 0.63 µM) in assay [8].
With `CCCCCCCCCCNC(=O)[C@H]1NC(=O)[C@H]2NC(=O)[C@H](NC(=O)[C@@H]3NC(=O)[C@H]4NC(=O)[C@@H](Cc5ccc(c(Cl)c5)Oc5cc3cc(c5O)Oc3ccc(cc3Cl)[C@H]2O)NC(=O)[C@H](N)c2ccc(O)c(c2)Oc2cc(O)cc4c2)c2ccc(O)c(c2)-c2c(O)cc(O)cc21`, the MIC against Enterococcus faecium [1] worked out at 4 µg/mL (≈ 2.99 µM); with Enterococcus faecium [2], 0.25 µg/mL (≈ 0.187 µM); against Enterococcus faecalis [3], 4 µg/mL (≈ 2.99 µM); against Enterococcus faecalis [4] it was 0.5 µg/mL (≈ 0.374 µM); against Staphylococcus aureus [5], 1 µg/mL (≈ 0.747 µM); in the assay on Staphylococcus aureus [6], 1 µg/mL (≈ 0.747 µM). The MIC came out at 0.13 µg/mL (≈ 0.0971 µM) in assay [7] and 0.5 µg/mL (≈ 0.374 µM) in assay [8].
In the case of `CC(=O)N[C@@H]1[C@H](O[C@@H]2c3ccc(c(Cl)c3)Oc3cc(cc(Oc4ccc(C[C@@H](N)CO)cc4Cl)c3O)[C@@H](N)C(=O)N[C@H]3C(=O)N[C@@H]2C(=O)N[C@H](C(=O)O)c2cc(O)cc(O[C@H]4O[C@H](CO)[C@@H](O)[C@@H](O)[C@@H]4O)c2-c2cc3ccc2O)O[C@@H](CO)[C@@H](O)[C@@H]1O`, the MIC was over 128 µg/mL against Enterococcus faecium [1]; 32 µg/mL (≈ 25.5 µM) in the assay with Enterococcus faecium [2]; over 128 µg/mL with Enterococcus faecalis [3]; 64 µg/mL (≈ 51 µM) in the assay on Enterococcus faecalis [4]; over 64 µg/mL in the assay with Staphylococcus aureus [5]; over 64 µg/mL in the assay with Staphylococcus aureus [6]. For the same compound, the MIC in assay [7] and in assay [8] was 64 µg/mL (≈ 51 µM) each time.
`NC(=O)C[C@@H]1NC(=O)[C@H](N)[C@H](O)c2ccc(c(Cl)c2)Oc2cc3cc(c2O)Oc2ccc(cc2)[C@@H](O)[C@@H]2NC(=O)[C@H](NC(=O)[C@@H]3NC1=O)c1ccc(O)c(c1)-c1c(O)cc(O)cc1[C@@H](C(=O)O)NC2=O`: the minimum inhibitory concentration (MIC) (against Enterococcus faecium [2]; with Enterococcus faecalis [4]; against Staphylococcus aureus [5]; against Staphylococcus aureus [6]; in assay [7]; in assay [8]) was over 128 µg/mL each time.
In the case of `C[C@@H]1O[C@@H](O[C@H]2[C@H](Oc3c4cc5cc3Oc3ccc(cc3Cl)[C@@H](O)[C@@H](N)C(=O)N[C@@H](CC(N)=O)C(=O)N[C@H]5C(=O)N[C@H]3C(=O)N[C@H](C(=O)N[C@H](C(=O)NCc5ccc(-c6ccc(Cl)cc6)cc5)c5cc(O)cc(O)c5-c5cc3ccc5O)[C@H](O[C@H]3C[C@](C)(N)[C@@H](O)[C@H](C)O3)c3ccc(cc3)O4)O[C@H](CO)[C@@H](O)[C@@H]2O)C[C@](C)(N)[C@H]1O`, the minimal inhibitory concentration (MIC) in the assay with Enterococcus faecium [1] amounted to 2 µg/mL (≈ 1.23 µM); with Enterococcus faecium [2], 4 µg/mL (≈ 2.45 µM); with Enterococcus faecalis [3] it was 4 µg/mL (≈ 2.45 µM); with Enterococcus faecalis [4], 4 µg/mL (≈ 2.45 µM); in the assay on Staphylococcus aureus [5], 8 µg/mL (≈ 4.91 µM); in the assay with Staphylococcus aureus [6], 8 µg/mL (≈ 4.91 µM). The MIC in assay [7] and in assay [8] was 4 µg/mL (≈ 2.45 µM) throughout.
`CCCCCCCCCCNC(=O)[C@H]1NC(=O)[C@H]2NC(=O)[C@H](NC(=O)[C@H](N)c3cc(Oc4ccc(C[C@@H](N)CO)cc4Cl)c(O)c(c3)Oc3ccc(cc3Cl)[C@H]2O[C@@H]2O[C@@H](CO)[C@@H](O)[C@H](O)[C@@H]2NC(C)=O)c2ccc(O)c(c2)-c2c(O[C@H]3O[C@H](CO)[C@@H](O)[C@@H](O)[C@@H]3O)cc(O)cc21`: the MIC in the assay with Enterococcus faecium [1] worked out at 16 µg/mL (≈ 11.5 µM); in the assay on Enterococcus faecium [2], 16 µg/mL (≈ 11.5 µM); in the assay on Enterococcus faecalis [3], 64 µg/mL (≈ 45.9 µM); in the assay with Enterococcus faecalis [4] it was 16 µg/mL (≈ 11.5 µM); with Staphylococcus aureus [5], 32 µg/mL (≈ 22.9 µM); against Staphylococcus aureus [6], 16 µg/mL (≈ 11.5 µM). The minimal inhibitory concentration (MIC) stood at 16 µg/mL (≈ 11.5 µM) in assay [7] and 32 µg/mL (≈ 22.9 µM) in assay [8].
Consider `CCCCCCCCCCNC(=O)[C@H]1NC(=O)[C@H]2NC(=O)[C@H](NC(=O)[C@@H]3NC(=O)[C@H](CC(N)=O)NC(=O)[C@H](NC(=O)[C@@H](CC(C)C)NC)[C@H](O)c4ccc(c(Cl)c4)Oc4cc3cc(c4O)Oc3ccc(cc3)[C@H]2O)c2ccc(O)c(c2)-c2c(O)cc(O)cc21`, for which the MIC in the assay with Enterococcus faecium [1], against Enterococcus faecium [2], in the assay with Enterococcus faecalis [3], against Enterococcus faecalis [4], in the assay on Staphylococcus aureus [5] and in the assay with Staphylococcus aureus [6] was 4 µg/mL (≈ 3.2 µM) each time. For the same compound, the MIC in assay [7] and in assay [8] was 4 µg/mL (≈ 3.2 µM) each time.
